Results from ChEMBL document CHEMBL4513216, “Probing the Open Global Health Chemical Diversity Library for Multistage-Active Starting Points for Next-Generation Antimalarials” (ACS Infect Dis, 2020).

Assay: Toxicity liver stage against HepG2, at 10uM
Format: cell-based
Design: test concentration 10 uM, cell line HepG2-A16-CD81EGFP
Conditions: human, HepG2-A16-CD81EGFP cells; read-out: INHIBITION
In short: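 Uninfected HepG2-A16-CD81EGFP cells, 3 × 10^3 per well, 1536-well, plated on prespotted compound at 10 μM final, parasite-free screening media added to match infected plates; puromycin 10 μM positive, DMSO 0.5% negative; run in parallel with 48 h PbLuc assay at 37 °C, 5% CO2; viability by CellTiter-Glo luminescence, normalized to controls.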

Row | Structure (SMILES) | cytotoxicity at 10 µM [%]
1 | O=c1[nH]cc(Nc2ccc(Cl)cc2)c(=O)[nH]1 | 18.4
2 | COCCc1noc(CN2CCN(c3ccc(OC)cc3)C(=O)C2C)n1 (stereo not given) | 0.296
3 | CCc1nnc(N2C[C@@H](CN(C)CCO)[C@@H](CO)C2)s1 | -5.61
4 | Cc1nc(CCNC(=O)NC2CCCc3c2cnn3CCO)cs1 (stereo not given) | 6.68
5 | CC(OCC1CC1)C(=O)NCc1ccc(Cn2ccnc2)cc1 (stereo not given) | 15.6
6 | CCn1c(CN2CCCC2)nnc1C1CCN(Cc2ccccn2)CC1 | 3.11
7 | Cc1ccsc1-c1cccc(-c2ccn(CC3CCNC3)n2)c1 (stereo not given) | -0.288
8 | CSc1ncc(CNC(C)c2cnn(-c3ccccc3)c2C)cn1 (stereo not given) | -3.63
9 | COCCNC(=O)Nc1ccc(C(=O)N2CCSCC2)cc1C | -2.13
10 | O=C(N[C@@H]1CCNC[C@H]1O)c1ccccc1OC(F)(F)C(F)F | -3.28
11 | Cc1csc(CNC(=O)N(C)Cc2ccncc2)n1 | -10.8
12 | Cc1cccc(COCC2c3nnn(C)c3CCN2Cc2ccoc2)n1 (stereo not given) | -142
13 | Cn1ccnc1SCCNC(=O)CC1CCc2ccccc21 (stereo not given) | -3.05
14 | Cc1[nH]n(-c2ccccc2)c2nnc(N)c1-2 | 12.4
15 | CCCN1C[C@@H]2CC[C@H]1CN(Cc1ccc(-n3cccn3)cc1)C2 | 5.05
16 | CN1CCCCC1c1ncc2c(n1)CCN(Cc1ccc(Cl)c(F)c1)C2 (stereo not given) | -27.7
17 | O=C(Nc1ccccc1)c1ccc(NCc2nccs2)nn1 | 5.62
18 | CC(NC(=O)C1CCN(C(C)C)CC1)c1nncn1C1CCCC1 (stereo not given) | -6.93
19 | CN(C)C(=O)[C@H]1CCS(=O)(=O)[C@@H]2CN(c3ncc(F)cn3)C[C@H]12 | -100
20 | CCN(Cc1ccc2c(c1)OCO2)Cc1nc(C)no1 | -6.49
21 | COCCNC(=O)Nc1ccn(-c2cccc(C(F)(F)F)c2)n1 | -1.94
22 | CC(C)NC(=O)c1ccc2nnc(C3CCN(C(=O)NC(C)C)C3)n2c1 (stereo not given) | -5.42

Row | Structure (SMILES) | cytotoxicity at 10 µM [%]
23 | Cc1noc(C)c1S(=O)(=O)N1CCC(Oc2ccccn2)CC1 | 0.67
24 | Cc1cc(CN2CCN(CC(=O)NC3(C#N)CCCCC3)CC2)on1 | 5.83
25 | O=C1[C@@H]2CCN(CC3CC3)C[C@@H]2OCCN1c1cccnc1 | 8.1
26 | CCC(C)(C)NC(=O)c1ccc(-c2ccco2)[nH]c1=O | -15.6
27 | O=C(NCc1ccccn1)NC1CCCN(c2ncccn2)C1 (stereo not given) | 6.21
28 | Cc1noc(C)c1CN(C)Cc1csc(-c2ccc(F)cc2)n1 | 27.8
29 | CCC(CC)C(O)CNC(=O)Cc1c[nH]c2ncccc12 (stereo not given) | 0.476
30 | CC(C)CN1CCS(=O)(=O)[C@@H]2CCN(S(=O)(=O)CC(C)C)CC[C@@H]21 | 11.3
31 | COc1ccc(CNC(=O)N2CCCC(Nc3ccccc3)C2)cn1 (stereo not given) | -4.57
32 | Cc1ccc(C(C(=O)N2CCC(Cc3noc(C)n3)CC2)N(C)C)cc1 (stereo not given) | -5.37
33 | CC1CN(c2cc(CNCc3cccc4c3OCCO4)ccn2)CCO1 (stereo not given) | 3.96
34 | CCOCC(=O)N1CC[C@H]2OCC[C@@]2(COc2ncccc2F)C1 | -152
35 | COc1ccc(OCCNC(=O)N2CCS(=O)(=O)CC2)cc1 | -6.95
36 | CSC(C)C(=O)N1CCCN(Cc2cscn2)CC1 (stereo not given) | -2.19
37 | CCOc1ncccc1CNC(=O)c1cc(C)on1 | -19
38 | O=S(=O)(N1CCOCC1)N1CCC(Oc2cnccn2)CC1 | -23.3
39 | Cc1cc(C)n(CC(=O)N2CCCCC2CCc2cccs2)c(=O)n1 (stereo not given) | 6.93
40 | Cn1cc(CN2CCCN(CCCc3ccccc3)CC2)cn1 | -50.8
41 | COCc1cccc(CNCc2c(C)nn(C)c2N2CCOCC2)c1 | -8.93
42 | Cc1noc(C)c1CN1CCN(C(=O)CCn2cncn2)CC1 | 0.975
43 | COC(=O)CN1CCCn2nc(CCC(=O)N3CCCC3)cc2C1 | -204
44 | Cc1ccc(CNC2CCCc3c2cnn3C)s1 (stereo not given) | -0.987

Row | Structure (SMILES) | cytotoxicity at 10 µM [%]
45 | CC(C)NC(=O)CN1CCSC2(CCCCC2)C1 | -13.7
46 | CCNc1cc2c(nn1)CCN(C(=O)c1cc3ccccc3o1)C2 | 3.88
47 | O=C(CN1CCCS1(=O)=O)NCCOc1ccc2c(c1)CCC2 | -2.5
48 | Cc1cc(C)n(C2CCN(c3ncnc4sc5c(c34)CCNC5)C2)n1 (stereo not given) | 17.3
49 | CCC1CCCN(CC(=O)Nc2oc(C)c3c(C)n[nH]c(=O)c23)C1 (stereo not given) | -3.66
50 | COCCCNC(=O)CN1CCC(N2CCN(C)C2=O)CC1 | -2.54
51 | O=C(Nc1ccccc1)N1C[C@@H]2OCCN(C(=O)c3ccco3)[C@@H]2C1 | -150
52 | Cn1ccc(C(=O)N2CCCN(CCCc3ccccc3)CC2)cc1=O | -0.942
53 | CN(CC(C)(C)C)S(=O)(=O)c1ccc(C(F)(F)F)nc1 | 3.24
54 | Cc1nocc1C(=O)N1CCCC2(CCN(c3ccsc3)C2=O)C1 (stereo not given) | -129
55 | CCN(CC1CCOC1)C(=O)Nc1ccc(-n2cncn2)nc1 (stereo not given) | -6.92
56 | CC[C@H](C)Nc1nccc(-c2cnc3sc(C)cn3c2=O)n1 | -6.02
57 | COc1cccc(CCC2CCCN(C(=O)c3ccccn3)C2)c1 (stereo not given) | -0.237
58 | Cc1noc(-c2cccnc2N(C)Cc2cscn2)n1 | -4.23
59 | CC(C)c1noc(CN2CCN(C(=O)OC(C)(C)C)C(C)C2)n1 (stereo not given) | 2.24
60 | CN1CCc2nnc(C3CCCN3S(=O)(=O)c3ccc(F)cc3)n2CC1 (stereo not given) | -0.594
61 | CC(=O)N1N=C(c2ccco2)OC1C(=O)N(C)CCc1ccccc1 (stereo not given) | -0.0253
62 | COc1c(CNC2CCOc3c(Cl)cccc32)c(C(C)C)nn1C (stereo not given) | 2.25
63 | CCN1CCN(C(=O)c2cc(C(=O)OC)nn2-c2ccccc2)CC1 | -13.4
64 | CCCS(=O)(=O)N1CCC2(CC1)CC(N1CCCC1)c1ccccc12 (stereo not given) | -0.664
65 | CC(C)c1nn(C)c(N(C)C)c1CNCc1ccc2c(c1)OCO2 | -5.58
66 | CSc1ccc(CNC(c2ccc(F)cc2)c2nccn2C)cc1 (stereo not given) | -10.8

Row | Structure (SMILES) | cytotoxicity at 10 µM [%]
67 | CN(C)c1cc(CNC(=O)Nc2ccc(C#N)cc2)ccn1 | -5.66
68 | O=C1CCC(=O)c2oc3ccc(Br)cc3c2N1 | 2.44
69 | COCCNC(=O)[C@H]1CN(Cc2sccc2C)C[C@H]2OCC[C@@H]12 | 2.05
70 | Cc1cc(N(Cc2ccon2)S(C)(=O)=O)ccc1Br | 4.51
71 | Cc1ccc(N2CCC3(CCN(Cc4nccs4)CC3)CC2)nn1 | 10.6
72 | Cn1cc(CNC2CC3(CCN(CC4CC4)CC3)c3ccccc32)cn1 (stereo not given) | -8.22
73 | CCc1nc(N2CCN(c3ncccn3)CC2)c2cnn(C)c2n1 | -1.04
74 | O=C(NCC(=O)N1CC2(CCCC2)c2c(F)cccc21)C1CC1 | -3.47
75 | CCN1CCCC1Cn1ccc2ccc(C(=O)OC)cc2c1=O (stereo not given) | -7.86
76 | COCCc1ncc(-c2c(C#N)c(N)nc3c2CCc2[nH]ccc2-3)cn1 | -0.508
77 | Cc1nc(N2CCCC2)ncc1C(=O)Nc1ccc(Br)cc1 | -1.85
78 | CN1CCO[C@@H]2CN(C(=O)NCc3cccc(F)c3)CC[C@@H]2C1 | -111
79 | Cc1nnc(N2CCCC3(CN(Cc4cccnc4)CCO3)C2)o1 (stereo not given) | 4.96
80 | CN(CCCO)C(=O)c1cc(COc2ccc3c(c2)CCCC3)on1 | -148
81 | CC(=O)NCc1cc2n(n1)CCN(Cc1cccc(CCN)c1)C2 | -19.5
82 | CC(C)=Cc1c(-c2ccccc2)ncn1CCN(C)S(C)(=O)=O | -0.334
83 | Cc1noc(C)c1CS(=O)(=O)CC(=O)N1CCc2sccc2C1 | -17
84 | CCN(CC)S(=O)(=O)N1CCCC1c1cccc(Nc2ncc(C)s2)n1 (stereo not given) | -39.3
85 | CC(C)CN1CCC2(CC1)C(=O)Nc1ccc(C(=O)NC(C)C)cc12 | -13.9
86 | Cc1cnc(NC(=O)C(C)Oc2ccc3c(c2)OCO3)s1 (stereo not given) | -5.22
87 | CCCc1noc(CCC(=O)Nc2cc(C(F)(F)F)c[nH]c2=O)n1 | -7.21
88 | Cc1nnc([C@H]2CC[C@@H]3[C@@H](CCN3CC3CCOCC3)O2)o1 | 10.1

Row | Structure (SMILES) | cytotoxicity at 10 µM [%]
89 | CC(C)N(C)Cc1cc(=O)n2c(n1)CN(S(=O)(=O)C1CC1)CCC2 | 0.819
90 | Cn1cnn(CC(=O)NCc2ccccc2F)c1=O | 2.4
91 | Cc1ccc(C(=O)N(Cc2ccccc2F)C2CC2)c(=O)[nH]1 | 0.846
92 | Cc1cnn(CC2CCCN2CCCc2nc3ccccc3o2)c1 (stereo not given) | -6.19
93 | CCn1nc(C(C)C)cc1C(=O)N1CC(OCc2ccccc2F)C1 | -4.62
94 | Cc1ncc(CN2CCC3(CCCN(CC4CCC4)C3)C2)cn1 (stereo not given) | -6.7
95 | Cn1nnc2c1CCN(CC1CC1)C2COCC1CC1 (stereo not given) | -110
96 | CN(C)C(=O)N1C[C@H]2CC[C@@H](C1)N(C(=O)c1c(Cl)cccc1Cl)C2 | 7.2
97 | CN(Cc1cnn(C)c1)C(=O)C1COc2ccccc2C1 (stereo not given) | 0.583
98 | CCOc1cccc(COC(=O)c2cc(Cl)ccn2)n1 | -2.52
99 | CCn1nc(C)c(S(=O)(=O)Nc2ccccc2C(=O)OC)c1C | -0.678
100 | O=c1[nH][nH]c2cn(-c3ccccc3)c(=O)n12 | 4.6
101 | O=S(=O)(Cc1ccccc1)NCC1CCN(c2cnccn2)CC1 | 14.4
102 | CC(CC(=O)NS(=O)(=O)c1ccc2c(c1)OCCO2)c1ccc(F)cc1 (stereo not given) | -31.6
103 | Cc1nc(CN2CCCC(N(C)Cc3nc(C)c(C)o3)C2)no1 (stereo not given) | -6.6
104 | CSCCCNC(=O)Nc1cccc(-c2nccn2C)c1 | -6.25
105 | CC(C)(C)C(=O)NCCNCc1ccc(Cl)c2cccnc12 | -11.4
106 | CCc1nc(CN2CCCN(C(=O)c3cc(C)on3)CC2)cs1 | -7.81
107 | O=C(COc1coc(CN2CCSCC2)cc1=O)c1ccccc1 | 9.21
108 | COc1c(CNC2CCc3c(Cl)cccc32)c(C)nn1C (stereo not given) | 13.3
109 | CC(NC(=O)NCCCc1n[nH]c(N)c1C#N)c1ccccc1F (stereo not given) | -3.6
110 | CCOC(=O)c1c(NC(=O)CN2CCN(C(C)=O)CC2)sc(C)c1C | 1.15
